Laboratory results from the EternaBench riboswitch data.

System: MS2 coat protein
Assay: apparent Kd, MS2 coat protein; higher = weaker binding; RNA-MaP array; FMN 200 µM where present
Summary of the method: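 On Illumina sequencing-chip clusters, designs were transcribed by stalled E. coli RNA polymerase and titrated with SNAP-549-labelled MS2 coat protein (0.7 or 1.5 nM, doubling to 3 µM), without and then with constant ligand, in 100 mM Tris-HCl pH 7.5, 80 mM KCl, 4 mM MgCl2, BSA, DTT, yeast tRNA and Tween-20. Apparent Kd is the median of filtered per-cluster curve fits to green signal normalised to red-channel RNA signal and control-cluster median Fmax.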

[1] = designed as: OFF switch for flavin mononucleotide, no ligand
[2] = ligand present: flavin mononucleotide, designed as: OFF switch for flavin mononucleotide
[3] = designed as: ON switch for flavin mononucleotide, no ligand
[4] = ligand present: flavin mononucleotide, designed as: ON switch for flavin mononucleotide

## GAGGAGCAAGGAUAUACGAGGAUAUGGUAGUUUGUAGAGUGACAUGAGGAUCACCCAUGUAGAAGGUGCGAGGG
[1]
  apparent Kd: 64.2 nM
[2]
  apparent Kd: 52.9 nM

## UAAGUUUAGGUAGGAUAUACUUUCAAUUUCUCUUUCCUUACAUGAGGAUCACCCAUGUUUACAUUGUAGAAGGACCACUAUGUU
[1]
  apparent Kd: 31.8 nM
[2]
  apparent Kd: 26.8 nM

## UUACCUCAUGAGAAGGACAUGAGGAUCACCCAUGUAGGAUAUCGUGGGAGACUGGUAUUGAAUCUUCGGAUUCAAUACCUGUCU
[3]
  apparent Kd: 454 nM
[4]
  apparent Kd: 27.9 nM

## CUAUGAAGAAUAGGAUAUUCGAUCAAAAGGAUAGAAGAAGGGUUACAUGAGGAUCACCCAUGUAUGCACAUGAGGAUCCCUUAG
[1]
  apparent Kd: 188 nM
[2]
  apparent Kd: 196 nM

## GCUGACGAUGUAGGAUAUCUCGACGAUAAGUCGAGAGAAGGACAUGAGGAUCACCCAUGUACUCUAACGUCAGCGAGGAAACUC
[1]
  apparent Kd: 17.2 nM
[2]
  apparent Kd: 18.5 nM

## GCCUCACAUGAGGAUCACCCAUGUCAGGAUAUACCCAUCCGGCGCAAUUGCAGCCGUAGUAGAAGGGACAUGCA
[1]
  apparent Kd: 21.2 nM
[2]
  apparent Kd: 45.8 nM

## AAUCUGUGAGGAUAUGGUGAGUAGUGCCUGAGCGCUGCUCACCAGAAGGCACAUGAGGAUCACCCAUGUAUGAA
[1]
  apparent Kd: 31.2 nM
[2]
  apparent Kd: 99.6 nM

## UUGUUUCGUCAUUAACAUGAGGAUCACCCAUGUAUCGUCUCAAAGGAUAUAUAUGCUUGUUUGCUAUAGAAGGUUGAUUGUUGU
[3]
  apparent Kd: 71.2 nM
[4]
  apparent Kd: 67.2 nM

## GUGCAAACAUGAGGAUAUGUAUUAAAUAAUAAUACAGAAGGCAUGUCAAAUGACAUGAGGAUCACCCAUGUUGGCAAAAUGCGC
[3]
  apparent Kd: 144 nM
[4]
  apparent Kd: 29.7 nM

## UUACUCAUGUAAGGAUAUGCAGCCGAAACGGCUGCAGAAGGUACUACAAUACAUGAGGAUCACCCAUGUAAAAUAAAUAAAGUU
[3]
  apparent Kd: 53.7 nM
[4]
  apparent Kd: 22.7 nM

## AAAGUGUAAGGAUAUGCUGCUCGUCACUUGCGUGAUGAGUAGCAGAAGGUACAUGAGGAUCACCCAUGUAAAAA
[1]
  apparent Kd: 28.8 nM
[2]
  apparent Kd: 38.3 nM

## CGUUGGUCAGGAUAUGGUGGGCUGGUCGCGCGGCCGGGUGGCUAGAAGGGACAUGAGGAUCACCCAUGUACGGC
[1]
  apparent Kd: 21.5 nM
[2]
  apparent Kd: 40.5 nM

## GUAGGGUCAGGAUAUACGGGCGGGAGGAUGUAGUGGAGUUGGUAGAAGGGACAUGAGGAUCACCCAUGUGAGAA
[1]
  apparent Kd: 30.7 nM
[2]
  apparent Kd: 27.8 nM

## GGGAGUGGAGGGAAUAACAUGAGGAUCACCCAUGUAUGGGAGAGAAGGCAGGUCGGAGGGCGGUCUGAGGAUAUUUAGACUCCU
[3]
  apparent Kd: 8.96 nM
[4]
  apparent Kd: 7.43 nM

## AGAAACUACGAGAAGGACAUGUGGUCCUUCAGUUACAUGAGGAUCACCCAUGUAGGAUAUCGUAGUUUCAGGAUCGUGAGAUCC
[1]
  apparent Kd: 42 nM
[2]
  apparent Kd: 12.5 nM

## UUAAUUAAUUAAUUAUACAUGAGGAUCACCCAUGUAAGUGAUCAGGAUAUCAGCUCGAAUAGAGCUGAGAAGGGAUACAUGUAA
[3]
  apparent Kd: 199 nM
[4]
  apparent Kd: 111 nM

## AGCUACGUUUCGUAGCAGUGUCAUCGAGAAGGCCUUAUUACAUGAGGAUCACCCAUGUAUGCAUGGGAGGAUAUCGAUGAUACA
[3]
  apparent Kd: 13.9 nM
[4]
  apparent Kd: 5.25 nM

## ACUUAUCAUGUAGGAUAUGCGUGGCGAAGCUAUGCAGAAGGACAUGAGGAUCACCCAUGUUUUAGCGUCUGCGUACAGAUGCGU
[1]
  apparent Kd: 54 nM
[2]
  apparent Kd: 192 nM

## GGGUUCAUGUAAGGAUAUGUAUUGUUAAUCGGAGCAGAAGGUACAUGAGGAUCACCCAUGUCAACCUAGAGCAGGGCUUCUUAA
[1]
  apparent Kd: 23.7 nM
[2]
  apparent Kd: 45.2 nM

## UUUAUGUAAGAGAAGGAGGACUUCAUGAGGAUCACCCAUGUGUUAGUACUUAGGAUAUUUGACAACAUGAGGAUCACCCAUGUC
[3]
  apparent Kd: 59.9 nM
[4]
  apparent Kd: 58.4 nM

## GCACUGACAGGAUAUACAUGAGGAUCACCCAUGUGACCCUUAUAGUACUCGCGUACUGGUAGAAGGGUCUGUGC
[1]
  apparent Kd: 78.8 nM
[2]
  apparent Kd: 558 nM

## UAAACAUGAGGAUCACCCAUGUAAAGAUCGGUAGUAGAGAGUGAGGAUAUACUAAAUUUAAUGGAGUAGAAGGCACUGGGUUCU
[3]
  apparent Kd: 44.8 nM
[4]
  apparent Kd: 30.9 nM

## ACCAGGGAUUCAGGAUAUAUUAGCCGAGGCCGCGUAGAAGGGAAAUCCUGACAUGAGGAUCACCCAUGUCGACCCGCCUUCCAC
[3]
  apparent Kd: 22.8 nM
[4]
  apparent Kd: 24.2 nM

## GGAGACCUCACAGGAUAUGCUGGACUUUGUCCAGCAGAAGGGUGAAACAUGAGGAUCACCCAUGUAAUGGUCUCCAAAUUUAAU
[3]
  apparent Kd: 1030 nM
[4]
  apparent Kd: 55.6 nM

## AGACCGCUACGCCGGUUUGACGCACAGGAUAUGCGGUUACAUGAGGAUCACCCAUGUGGCCAUGAGUAGAAGGGUGGUUCGUCC
[3]
  apparent Kd: 49.9 nM
[4]
  apparent Kd: 39.1 nM

## UUAAAUCAUGUAGGAUAUGCAUGGCGAAGCUACGCAGAAGGACAUGAGGAUCACCCAUGUUAUAGCUACCGAGUUCGGUGGCAA
[1]
  apparent Kd: 109 nM
[2]
  apparent Kd: 224 nM

## GUCAGCUCGUGAGGAUAUACAACACUGCUUCGGCAGUGUAUUAAGAUCACAUGAGGAUCACCCAUGUAGAAGGAACGAGCUGAU
[1]
  apparent Kd: 7.52 nM
[2]
  apparent Kd: 24.2 nM

## UUGGAGUUCGUAGGAUAUGUAGGAUAUUCCUACAUGAGGAUCACCCAUGUUUACAUGGAAGAAGGACAGAAGGACGAGCUCCAU
[3]
  apparent Kd: 1580 nM
[4]
  apparent Kd: 16.2 nM

## AAUAAACAUGAGGAUCACCCAUGUCAGGAUAUGCGUCUAACCUAAUACCAUAGAUACGGCAGAAGGGACUAAUA
[1]
  apparent Kd: 50.2 nM
[2]
  apparent Kd: 33.8 nM

## UUUUCAUCAUCAGGAUAUUAACGUGGGCUACUUUAAGAAGGGAUAGUGGGAGAGGAUGUGAAACAUGAGGAUCACCCAUGUUGU
[3]
  apparent Kd: 14.2 nM
[4]
  apparent Kd: 10 nM

## AGCCAGGACGGGUGCCUGAGCGGGAGAAGGUACGAGGGAUCGUCUGGACAUGAGGAUCACCCAUGUAAGGAUAUCCCGCCUAUU
[1]
  apparent Kd: 8.78 nM
[2]
  apparent Kd: 18.1 nM

## AGCAUGUGAGGAUAUGCGGACUCCGGUAAAUCUGGAGUCCAGUAGAAGGCACAUGAGGAUCACCCAUGUGAUAA
[1]
  apparent Kd: 98.3 nM
[2]
  apparent Kd: 83.2 nM

## GCGUAUAAGGUGUAGCUAGACAUUCAAGAAGGGUGAAGAACAUGAGGAUCACCCAUGUAGUAGGUACAGGAUAUUGAUUUACGC
[3]
  apparent Kd: 656 nM
[4]
  apparent Kd: 372 nM

## AGUAGAUCAGGAUAUACAUGAAAGAUCAAAAUGUCCAAUCUACAUGAGGAUCACCCAUGUAGAAGGGAUCUACA
[1]
  apparent Kd: 17.1 nM
[2]
  apparent Kd: 23 nM

## ACAUGAGGAUCACCCAUGUGGACAUAGGAUAUUGGUGAUCAGGCGUGUUAUACAGGAUAGGUCUGCGAGAAGGGUGUGCGUUGC
[3]
  apparent Kd: 406 nM
[4]
  apparent Kd: 218 nM

## ACCUCACAUGAGGAUCACCCAUGUCAGGAUAUUCAAACAGGCGGAACUCCGCCUUCUCGAAGAAGGGACAUUAA
[1]
  apparent Kd: 16.2 nM
[2]
  apparent Kd: 72.4 nM

## UGCAUGGUAGGAUAUACGGAGCAUUAGGGUUUGUUAUGUGGACAUGAGGAUCACCCAUGUAGAAGGGCCGUGCU
[1]
  apparent Kd: 37.3 nM
[2]
  apparent Kd: 57.1 nM

## UGAUUUCAUGUAGGAUAUGCUUGGCGUAGCUACGCAGAAGGACAUGAGGAUCACCCAUGUUUUAGCGUCUGAGUAUAGAUUCUU
[1]
  apparent Kd: 35.3 nM
[2]
  apparent Kd: 89.7 nM

## UCGUGAAGGAUAGGAUAUGGACAUGAGGAUCACCCAUGUACAUGGGAAUGAAUACUGAAUUUGUACUAGAAGGGUUACAUAAAU
[1]
  apparent Kd: 44.4 nM
[2]
  apparent Kd: 39.5 nM

## GGUCCAUCAUGAGGAUAUGGCACCUUAUUGGUGCCAGAAGGCAUGUCUAUAGACAUGAGGAUCACCCAUGUGAUAAAUUGGACC
[3]
  apparent Kd: 523 nM
[4]
  apparent Kd: 49.9 nM

## AUCAGCACGUGAGGAUAUGCGUCACUGCGUCAGCAGUGUGGUAAGAUCACAUGAGGAUCACCCAUGUAGAAGGCACGAGCUGAU
[1]
  apparent Kd: 34 nM
[2]
  apparent Kd: 460 nM

## UUUUAGUCAGGAUAUCGUUAAUUUAAUUGUUUGUAUUAGUUCGAGAAGGGACAUGAGGAUCACCCAUGUAUUUU
[1]
  apparent Kd: 33.5 nM
[2]
  apparent Kd: 43 nM

## GCGCUUAUACAGAAGGCCAGUUACAUGAGGAUCACCCAUGUUAGAUUGUGGAGGAUAUGUGUUUUAUUACAGAUAGUUGAGCGC
[3]
  apparent Kd: 13.4 nM
[4]
  apparent Kd: 6.84 nM

## CACGCAUGUGGAGGAUAUGCAGUUAACAUAAGCGCAGAAGGCCACAUGAGGAUCACCCAUGUCCAGCAUUAGCUGAUGUUGAUC
[1]
  apparent Kd: 385 nM
[2]
  apparent Kd: 195 nM

## CCAGAUAUGUGAGGAUAUAUAGUGGAAUACACUAUAGAAGGUAUGUGAGAACAUGAGGAUCACCCAUGUCAUUGGAUAUCUGGA
[3]
  apparent Kd: 33.5 nM
[4]
  apparent Kd: 38.1 nM

## CAGCCCUGAGGAUAUCCAUCCUUGUACAUGAGGAUCACCCAUGUUUCCCUCUGGGCUUUCGGAGAAGGCAGGUAUC
[1]
  apparent Kd: 61 nM
[2]
  apparent Kd: 61.7 nM

## UCUGCCGCCGUGAGGAUAUGCCCAAAUAAAAGCGGGCAGAAGGCACAUGAGGAUCACCCAUGUCCCGCGGUUUU
[1]
  apparent Kd: 15.8 nM
[2]
  apparent Kd: 38.4 nM

## UUGACGGCAGGAUAUACAUGAGGAUCACCCAUGUAAAUUUUUCGUUUAACUUGAAUGUGUAGAAGGGCCAAAAC
[1]
  apparent Kd: 22.7 nM
[2]
  apparent Kd: 19.5 nM
